Measurements from ChEMBL document CHEMBL3751829, “Synthesis and biological evaluation of 3-tetrazolo steroidal analogs: Novel class of 5α-reductase inhibitors” (Bioorg Med Chem, 2016).

What was measured:
[1] = Cytotoxicity against human DU145 cells by rapid colorimetric assay; assay type: functional, cell-based, DU-145
Method in brief: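 Antiproliferative test on DU-145 cells using the Mosmann method. Seven concentrations were tested in culture medium.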

[2] = target: T1, 3-oxo-5-alpha-steroid 4-dehydrogenase 2 (Homo sapiens, UniProt P31213); test: Inhibition of human 5alpha-2 reductase expressed in HEK293 cells assessed as suppression of conversion of [3]androstenedione incubated for 30 mins by radioactivity-based HPLC analysis; assay type: cell-based
T1 sequence (P31213 whole entry): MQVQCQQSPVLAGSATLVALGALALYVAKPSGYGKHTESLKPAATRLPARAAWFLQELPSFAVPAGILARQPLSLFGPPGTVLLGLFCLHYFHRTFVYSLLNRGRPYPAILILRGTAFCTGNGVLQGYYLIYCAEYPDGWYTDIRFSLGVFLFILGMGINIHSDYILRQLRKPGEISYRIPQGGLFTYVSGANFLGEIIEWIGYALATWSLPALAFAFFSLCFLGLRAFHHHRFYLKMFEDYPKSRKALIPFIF
Method in brief: (§1)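 Stably transfected HEK293 lines expressing 5AR-1 (HEK-I) or 5AR-2 (HEK-II) were sonicated in saccharose/Tris/EDTA buffer. The suspension was incubated at 37 °C for 30 min with 500 nM androstenedione solution plus [3H]androstenedione and an NADP/glucose/G6PDH regenerating system. Test compounds were added in 2% DMSO. The reaction was stopped with ether; steroids were extracted and analysed by radio-HPLC.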

Rattus norvegicus [3] = test: Effect on organ weight in male wistar rat assessed as dorsal prostate tissue weight per 100g at 5ml/kg, po qd measured on 15th day after 24 hrs of last dose (Rvb=50.325+/-7.519 mg/100g); assay type: functional, Prostate gland
Rattus norvegicus [4] = test: Effect on organ weight in male wistar rat assessed as ventral prostate tissue weight per 100g at 5ml/kg, po qd measured on 15th day after 24 hrs of last dose (Rvb=59.494+/- 4.733 mg/100g); assay type: functional, Prostate gland
Rattus norvegicus [5] = test: Decrease in epididymis organ weight in male wistar rat at 5ml/kg, po qd measured on 15th day after 24 hrs of last dose; assay type: functional; parameters: scale not given: the % may be the effect or the level left
Rattus norvegicus [6] = test: Decrease in vas deferens organ weight in male wistar rat at 5ml/kg, po qd measured on 15th day after 24 hrs of last dose; assay type: functional; parameters: scale not given: the % may be the effect or the level left
Rattus norvegicus [7] = test: Increase in body weight gain in male wistar rat at 5ml/kg, po qd measured on 15th day after 24 hrs of last dose (Rvb=9.412+/-1.632g%); assay type: ADME, organism-based; details: in vivo
Rattus norvegicus [8] = test: Effect on organ weight in male wistar rat assessed testis tissue weight per 100g at 5ml/kg, po qd measured on 15th day after 24 hrs of last dose (Rvb=1054.099+/- 55.648 mg/100g); assay type: ADME, organism-based; details: in vivo
Rattus norvegicus [9] = test: Effect on organ weight in male wistar rat assessed as seminal vesicles tissue weight per 100g at 5ml/kg, po qd measured on 15th day after 24 hrs of last dose (Rvb=175.439+/-12.833 mg/100g); assay type: ADME, organism-based; details: in vivo
Rattus norvegicus [10] = test: Decrease in ventral prostate organ weight in male wistar rat at 5ml/kg, po qd measured on 15th day after 24 hrs of last dose; assay type: functional, Prostate gland; parameters: scale not given: the % may be the effect or the level left
Rattus norvegicus [11] = test: Decrease in dorsal prostate organ weight in male wistar rat at 5ml/kg, po qd measured on 15th day after 24 hrs of last dose; assay type: functional, Prostate gland; parameters: scale not given: the % may be the effect or the level left
[12] = target: T2, 3-oxo-5-alpha-steroid 4-dehydrogenase 2 (Homo sapiens) (UniProt P31213); test: Inhibition of human 5alpha-2 reductase expressed in HEK293 cells assessed as suppression of conversion of [3]androstenedione at 2 uM incubated for 30 mins by radioactivity-based HPLC analysis; assay type: cell-based; method in brief: as §1
T2 sequence (whole entry): T1 sequence (P31213 whole entry)

Rattus norvegicus [13] = test: Effect on organ weight in male wistar rat assessed as vas deferens tissue weight per 100g at 5ml/kg, po qd measured on 15th day after 24 hrs of last dose (Rvb=67.613+/-3.248 mg/100g); assay type: functional
Rattus norvegicus [14] = test: Toxicity in male wistar rat assessed induction of mortality at 5ml/kg, po qd measured on 15th day after 24 hrs of last dose; assay type: organism-based; details: in vivo
Method in brief: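 Mature male Wistar rats, groups of 5, standard diet. Compounds suspended in 0.50% CMC sodium given orally at 5 ml/kg once daily for 14 days; controls received vehicle only. Animals weighed and killed under ether on day 15, 24 h after last dose.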

Rattus norvegicus [15] = test: Effect on organ weight in male wistar rat assessed as epididymis tissue weight per 100g at 5ml/kg, po qd measured on 15th day after 24 hrs of last dose (Rvb=187.356+/- 5.961 mg/100g); assay type: functional
[16] = target: T3, 3-oxo-5-alpha-steroid 4-dehydrogenase 1 (Homo sapiens) (UniProt P18405); test: Inhibition of human 5alpha-1 reductase expressed in HEK293 cells assessed as suppression of conversion of [3]androstenedione at 10 uM incubated for 30 mins by radioactivity-based HPLC analysis; assay type: cell-based; method in brief: as §1
T3 sequence (whole entry): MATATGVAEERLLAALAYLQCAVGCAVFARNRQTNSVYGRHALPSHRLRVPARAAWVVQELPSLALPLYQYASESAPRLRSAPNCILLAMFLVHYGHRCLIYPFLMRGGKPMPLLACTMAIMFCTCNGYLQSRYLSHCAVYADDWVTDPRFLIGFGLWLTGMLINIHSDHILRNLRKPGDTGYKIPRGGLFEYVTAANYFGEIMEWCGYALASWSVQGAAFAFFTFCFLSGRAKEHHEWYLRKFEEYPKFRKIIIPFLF

Rattus norvegicus [17] = test: Effect on organ weight in male wistar rat assessed as liver tissue weight per 100g at 5ml/kg, po qd measured on 15th day after 24 hrs of last dose (Rvb=2.994+/- 0.254 g/100g); assay type: ADME, organism-based; details: in vivo
Rattus norvegicus [18] = test: Effect on organ weight in male wistar rat assessed as adrenal tissue weight per 100g at 5ml/kg, po qd measured on 15th day after 24 hrs of last dose (Rvb=14.762 +/-0.600 mg/100g); assay type: ADME, organism-based; details: in vivo
[19] = target: T2, 3-oxo-5-alpha-steroid 4-dehydrogenase 2 (Homo sapiens); test: Inhibition of human 5alpha-2 reductase expressed in HEK293 cells assessed as suppression of conversion of [3]androstenedione at 10 uM incubated for 30 mins by radioactivity-based HPLC analysis; assay type: cell-based; method in brief: as §1
[20] = Homo sapiens, DU-145, read-out: IC50

| SMILES | IC50 ([1]; du-145) | IC50 [2] [nM] | Activity (Rattus norvegicus [3]) [mg] | Activity (Rattus norvegicus [4]) [mg] | Activity (Rattus norvegicus [5]) [%] | Activity (Rattus norvegicus [6]) [%] | Activity (Rattus norvegicus [7]) [g%] | Activity (Rattus norvegicus [8]) [mg] | Activity (Rattus norvegicus [9]) [mg] | Activity (Rattus norvegicus [10]) [%] | Activity (Rattus norvegicus [11]) [%] | inhibition [12] [%] | Activity (Rattus norvegicus [13]) [mg] | Activity (Rattus norvegicus [14]) | Activity (Rattus norvegicus [15]) [mg] | inhibition [16] [%] | Activity (Rattus norvegicus [17]) [g] | Activity (Rattus norvegicus [18]) [mg] | inhibition [19] [%] | IC50 [1, 20] [µM] |
| --- | --- | --- | --- | --- | --- | --- | --- | --- | --- | --- | --- | --- | --- | --- | --- | --- | --- | --- | --- | --- |
| CCN1C(=O)CC[C@H]2[C@@H]3CC=C4C=C(c5nnn[nH]5)CC[C@]4(C)[C@H]3CC[C@@]21C | ND(Unstable) |  |  |  |  |  |  |  |  |  |  |  |  |  |  |  |  |  |  |  |
| C[C@]12CCC(c3nnn[nH]3)=CC1=CC[C@@H]1[C@@H]2CC[C@]2(C)NC(=O)CC[C@@H]12 | Not Active | 220 | 31.548 | 44.744 | 11.09 | 37.09 | 15.498 | 1152.287 | 183.148 | 24.79 | 37.31 | 90.6 | 42.532 | Non-toxic | 166.584 | 9.6 | 3.215 | 16.421 | 100 |  |
| CN1C(=O)CC[C@H]2[C@@H]3CC=C4C=C(c5nnn[nH]5)CC[C@]4(C)[C@H]3CC[C@@]21C |  | 274 | 44.593 | 41.684 | 9.03 | 11.56 | 15.456 | 1233.129 | 199.778 | 29.94 | 11.39 | 84.3 | 59.796 | Non-toxic | 170.447 | 6.4 | 3.328 | 16.362 | 91.2 | 389 |
| CC(C)(C)NC(=O)[C@H]1CC[C@H]2[C@@H]3CC[C@H]4NC(=O)C=C[C@]4(C)[C@H]3CC[C@]12C [FINASTERIDE] |  | 40 | 27.519 | 32.866 | 14.4 | 14.45 | 8.032 | 1058.022 | 105.51 | 44.76 | 45.32 |  | 57.843 |  | 160.371 |  | 3.5097 | 16.575 |  | 548 |
| C[C@]12CCC(c3nnn[nH]3)=CC1=CC[C@@H]1[C@@H]2CC[C@@]2(C)[C@H]1CCC(=O)N2Cc1ccccc1 | ND(Unstable) |  |  |  |  |  |  |  |  |  |  |  |  |  |  |  |  |  |  |  |
| C[C@]12CCC(c3nnn[nH]3)=CC1=CC[C@@H]1[C@@H]2CC[C@@]2(C)[C@H]1CCC(=O)N2CCc1nnn[nH]1 | ND(Unstable) |  |  |  |  |  |  |  |  |  |  |  |  |  |  |  |  |  |  |  |
| CC(=O)n1nnnc1C1=CC2=CC[C@@H]3[C@H](CC[C@]4(C)NC(=O)CC[C@@H]34)[C@@]2(C)CC1 | ND(Unstable) |  |  |  |  |  |  |  |  |  |  |  |  |  |  |  |  |  |  |  |
| C[C@]12CC[C@H]3[C@@H](CCC4=CC(=O)CC[C@@]43C)[C@@H]1CC[C@@H]2O [TESTOSTERONE] |  |  | 45.124 | 70.923 |  |  | 3.767 | 1108.457 | 167.305 |  |  |  | 55.097 |  | 171.193 |  | 3.292 | 13.969 |  |  |
| C[C@]12C=CC(=O)N[C@@H]1CC[C@@H]1[C@@H]2CC[C@]2(C)[C@@H](C(=O)Nc3cc(C(F)(F)F)ccc3C(F)(F)F)CC[C@@H]12 [DUTASTERIDE] |  |  | 29.211 | 35.858 |  |  | 11.914 | 1067.385 | 118.275 |  |  |  | 52.802 |  | 155.415 |  | 3.209 | 14.208 |  |  |
